# High-throughput results deposited in PubChem by several laboratories.
# Hits are enriched below; roughly 1.1% of the tested compounds scored in any of these assays.
# KLK5 inh: inhibitors of human kallikrein 5; Q9Y337; recombinant hK5, fluorogenic AMC substrate cleavage; inhibition, % at 5 µM; 210,000 compounds, 0.59% hits;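 active = inhibition of 40% or more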;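 note: 0% = enzyme controls without compound and 100% = no-enzyme blanks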
# Target sequence (Q9Y337 67-293 limits assumed): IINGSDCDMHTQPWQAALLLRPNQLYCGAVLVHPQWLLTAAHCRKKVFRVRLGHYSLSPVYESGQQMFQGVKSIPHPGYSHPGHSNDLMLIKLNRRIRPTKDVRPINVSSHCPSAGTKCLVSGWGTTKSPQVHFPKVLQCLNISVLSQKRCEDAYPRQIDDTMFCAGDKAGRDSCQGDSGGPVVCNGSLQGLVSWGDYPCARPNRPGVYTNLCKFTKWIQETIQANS
# Lipid droplet: modulators of hepatic lipid droplet formation | 240,000 compounds, 0.4% hits | AID 1656 | AML12 mouse hepatocytes, oleate lipid droplets, BODIPY imaging | inhibition, % at 6.5 µM;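 active = lipid droplet intensity inhibited by at least 50%, with more than 500 cells counted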
#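 Test system: AML12 hepatocytes (mouse); reagent: oleate loading, 100 µM; dosing: one dose, 6.5 µM compound; incubation: overnight exposure; signal: fluorescence imaging, 20x objective, two fields per well; read-out basis: % inhibition of corrected integrated BODIPY droplet signal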
# Biofilm kill mix: mixtures killing C. albicans biofilm | 120,000 compounds, 0.02% hits | C. albicans biofilm persisters + clotrimazole, fluorescence viability; primary screen in compound mixtures of four per well | inhibition, % at 7.6 µM;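 active = inhibition above 30.3% in the primary screen of four-compound pools, then above 30% when the compound was retested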;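 note: compounds exposed to preformed 24 h biofilms for 48 h; 0% = untreated biofilm control and 100% = clotrimazole plus chlorhexidine kill blank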
#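 Probe or stimulus – Clotrimazole 50 µg/mL co-treatment · System – C. albicans biofilms · Schedule – 24 h biofilm formation, then 48 h compound exposure, 37 °C · Evaluation – percent inhibition of biofilm viability · Technique – 2-h Alamar Blue fluorescence, 535/590 nm excitation/emission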
# thrombin 1536: blocks human thrombin protease activity; AID 1046; alpha-thrombin, Boc-VPR-AMC fluorogenic substrate cleavage; inhibition, % at 5 µM; P00734; 220,000 compounds, 0.26% hits;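 active = inhibition at or above 40%; inactive = inhibition below 40%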;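 note: 0% = enzyme with no compound and 100% = wells without enzyme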
#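 Test system: human alpha-thrombin protein / Dosing: one concentration per compound, 5 µM, with 0.2% DMSO / Medium: pH 7.5 Tris-saline with Tween 20 / Benchmarks: no-compound enzyme wells and no-enzyme blanks / Read-out basis: percent inhibition of thrombin substrate cleavage / Timing: reaction at room temperature / Measured by: fluorescence, ex 355 nm, em 460 nm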
# FXIa inh: blocks human coagulation factor XIa protease activity; purified FXIa, Boc-Glu-Ala-Arg-AMC fluorogenic substrate; inhibition, % at 5 µM; P03951; 220,000 compounds, 0.14% hits; AID 798;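 active = inhibition of at least 40%; inactive = inhibition below 40%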;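 note: fluorescence of freed AMC excited at 355 nm; 0% = enzyme without compound and 100% = no enzyme blank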
# FXIIa inh: factor XIIa (human) inhibition | P00748 | purified FXIIa, Boc-QGR-AMC fluorogenic substrate, 2 h | inhibition, % at 5 µM | 220,000 compounds, 0.3% hits; in the data active = inhibition above about 40%;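 note: 0% = enzyme with no compound and 100% = blank without enzyme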
# Numbers without * were called inactive; / = no result shown.
SMILES,KLK5 inh,Lipid droplet,Biofilm kill mix,thrombin 1536,FXIa inh,FXIIa inh
O=C(NC(=S)Nn1cnnc1)c1ccc(F)cc1Cl,/,-40,/,/,/,/
COc1ccc(C(=O)NC2CC2)cc1OC1CCN(Cc2ccc(F)c(F)c2)CC1,/,-1,/,/,/,/
COc1ccc(-n2ncc3c(NCc4ccccn4)ncnc32)cc1,-9,1,/,3,25,44*
COc1ccc(NC(=O)CSc2nnc3c4c(nc(-c5ccccc5)n23)CC(C)(C)OC4)cc1,-9,2,-9,-5,20,21
C#CCN(CC=C)C(=O)c1ccc2nc(C3CCCCC3)oc2c1,/,-2,/,/,/,/
Nc1nc(CSC(=S)N2CCOCC2)nc(Nc2ccccc2)n1,-23,4,13,-9,-7,2
Cc1noc(C(=O)N2CCN(Cc3ccc4c(c3)OCO4)CC2)c1Cl,/,8,/,/,/,/
CC(C)OCCCNS(=O)(=O)c1ccc2c(c1)oc(=O)n2C,42*,/,/,14,16,21
COc1cccc(N2CCCn3c2nc2c3c(=O)n(CCN3CCOCC3)c(=O)n2C)c1,-10,/,/,-6,2,23
CC/C=C/C(=O)N1CC2(CC(c3cccc(NC(=O)CCCCC)c3)=NO2)C[C@H]1C(N)=O (stereo partly drawn),31,/,12,-2,42*,16
CC1CCCN(C(=O)Cn2nnc(-c3ccc(S(C)(=O)=O)cc3)n2)C1 (stereo not drawn),/,12,/,/,/,/
O=C(COC(=O)CCOc1ccccc1)Nc1ccc(Cl)cn1,-28,10,/,48*,-11,0
COc1cc(Cl)c(S(=O)(=O)N2CC(C)OC(C)C2)cc1Cl (stereo not drawn),54*,-62,/,26,13,32
NC1=NC(=O)/C(=C\C=C\c2ccccc2)S1,55*,3,7,15,6,4
Cc1cccc2cc(C(c3nnnn3CC3CCCO3)N3CCc4ccccc4C3)c(=O)[nH]c12 (stereo not drawn),43*,-14,/,15,6,23
CCOC(=O)c1c(S(=O)(=O)NC2CCN(C(=O)OCC)CC2)c(C)n(C)c1C,/,-1,/,/,/,/
Cc1nn(C)c(C)c1S(=O)(=O)N1CCC(C(=O)NCCC2=CCCCC2)CC1,65*,/,/,42*,7,41*
Cc1ccc(C(=O)n2cnc3ccccc32)cc1C,/,-9,/,/,/,/
Cn1c(SCC(=O)c2ccc3c(c2)NC(=O)CO3)nc2ccccc21,38,-1,12,53*,25,22
O=S1(=O)CCOC[C@H](c2ccccc2)N1Cc1cccc(Cl)c1,/,-28,/,/,/,/
Cc1noc(C)c1COc1ccc(C(=O)NCc2ccccn2)cc1,41*,4,/,4,-7,11
CC(/C=N/NC(=O)c1cc(-c2cccn2C)n[nH]1)=C\c1ccccc1,57*,-10,4,21,53*,36
N/C(=N\OC(=O)c1cccc(Cl)c1)c1cccnc1,-1,3,/,47*,-2,13
Cc1cc(C)n2nc(Cc3ccccc3)nc2n1,-18,3,/,9,-3,-4
CN(C)c1ccc(C(=S)N2CCOCC2)cc1,-5,/,/,-7,12,45*
SMILES,KLK5 inh,Lipid droplet,Biofilm kill mix,thrombin 1536,FXIa inh,FXIIa inh
COc1ccc(C(=O)COC(=O)CCc2nc3ccccc3[nH]c2=O)cc1Br,0,-7,17,-9,-3,/
COc1cccc(C2=NOC(C(=O)Nc3c(C)n(C)n(-c4ccccc4)c3=O)C2)c1 (stereo not drawn),-1,-10,15,-11,-1,-1
COC(=O)c1c(-c2c(Cl)cccc2Cl)noc1C(=O)NNC(=O)N(C)C,1,3,5,2,0,3
O=C(Nc1cc([N+](=O)[O-])ccc1N1CCOCC1)c1ccco1,21,12,24,29,43*,16
O=C(Nc1ccc(N2CCCCC2)c(Cl)c1)c1ccc(N2CCOCC2)c([N+](=O)[O-])c1,45*,/,/,4,4,9
CC1(C)C2CC=C(/C=N/n3cnnc3)C1C2 (stereo not drawn),3,/,/,2,17,49*
CCC(=O)OCCn1c(=O)c2cc3c(=O)n(CCOC(=O)CC)c(=O)c3cc2c1=O,-2,3,/,4,20,54*
COc1cccc(C(=O)Nc2nc(-c3ccc(S(=O)(=O)N4CCOCC4)cc3)cs2)c1,-11,1,/,-6,-1,-4
O=C(COC(=O)CCc1ccccc1)Nc1ncc(Cl)cc1Cl,3,5,/,42*,6,17
S=C1Nc2ccccc2Sc2ccc(Cl)cc21,67*,-29,0,31,12,5
Cn1ncc(Cl)c1C(=O)N1CCN(c2ccc(F)cc2)CC1,/,-15,/,/,/,/
CCOc1cc(S(=O)(=O)N2CCCCC2)ccc1Cl,60*,/,/,104*,5,18
O=C(C[n+]1cccc(CNC(=O)c2ccc(OC(F)F)cc2)c1)Nc1cc(C(F)(F)F)ccc1Cl,61*,4,12,36,10,24
COc1cccc(C(C(=O)NC(C)(C)C)N(CCC(C)C)C(=O)CCC(=O)Nc2cc(C)on2)c1OC (stereo not drawn),-1,-6,11,-4,-3,6
Cc1ccc(CN(C)CC(=O)Nc2ccc3c(c2)CCC3)cc1,47*,17,9,2,30,31
Cc1c(N(C)C(=O)C2CCCN2S(=O)(=O)c2ccccc2)c(=O)n(-c2ccccc2)n1C (stereo not drawn),71*,-23,/,104*,4,6
Cc1ccc(-c2csc(NC(=O)c3ccc(S(=O)(=O)N4CCc5ccccc54)cc3)n2)cc1,-9,-5,-3,-1,21,26
CN(C)S(=O)(=O)Oc1ccsc1C(=O)Nc1ccc(Br)cc1,-8,10,17,-8,-3,6
Cc1nn(CC(=O)N2CCN(c3ccc(Cl)cc3)CC2)c(=O)c2cccn12,/,0,/,/,/,/
COc1ccc(/C=C/CN2CCC(n3nccc3NC(=O)C3CCCC3)CC2)cc1,/,-12,/,/,/,/
COc1ccc(C(=O)O)cc1S(N)(=O)=O,-4,6,3,-2,-5,5
COC(=O)c1cc(NC(=O)c2ccoc2C)cc(C(=O)OC)c1,40*,11,/,1,2,5
CNC(=O)/C(C#N)=C/c1c(N(Cc2ccccc2)Cc2ccccc2)nc2c(C)cccn2c1=O,49*,-8,2,25,10,24
Cc1cc(C(=O)OCC(=O)Nc2nc(-c3ccccc3)cs2)c(C)o1,-1,/,/,4,3,19
CN=C1S/C(=C\c2ccc(N3CCOCC3)cc2C)C(=O)N1C,-11,-7,13,-3,8,14
COc1ccc(Cl)c(S(=O)(=O)N2CCCC2)c1,68*,6,/,21,1,22
CN1C(=O)/C(=C2\SC(=S)N(C(CCC(=O)O)C(=O)O)C2=O)c2ccccc21 (stereo not drawn),64*,-3,/,104*,13,11
